Data from ChEMBL document CHEMBL3108779, “Pyrronazols, metabolites from the myxobacteria Nannocystis pusilla and N. exedens, are unusual chlorinated pyrone-oxazole-pyrroles” (J Nat Prod, 2014).
Converted amounts (≈) assume the structure as drawn. Blank lines part the entries; values can stand above or below the compound they belong to. The source made the active and inactive calls. No cut-off for these calls is given here.

What was measured:
[1] = test system: Chromobacterium violaceum; experiment: Antibacterial activity against Chromobacterium violaceum DSM 30191 assessed as growth inhibition after 24 to 48 hrs; assay type: functional
[2] = test system: Mycolicibacterium diernhoferi; experiment: Antibacterial activity against Mycobacterium diernhoferi DSM 43542 assessed as growth inhibition after 24 to 48 hrs; assay type: functional
Nocardia sp. = experiment: Antibacterial activity against Nocardia sp. DSM 43069 assessed as growth inhibition after 24 to 48 hrs; assay type: functional
[3] = Antifungal activity against Trichosporon oleaginosus DSM 11815 assessed as growth inhibition after 24 to 48 hrs; assay type: functional; conditions: Cutaneotrichosporon oleaginosum
Procedure, shortened: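 Yeast pre-grown at 30 °C and 160 rpm for 24−48 h, then adjusted to OD548 0.1. Tested by 1:1 serial dilution in 96-well plates in MYC medium (1.0% glucose, 1.0% phytone peptone, 50 mM HEPES, pH 7.0). MIC was the lowest concentration preventing visible growth.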

Mycobacterium sp. = experiment: Antibacterial activity against Mycobacterium sp. DSM 43270 assessed as growth inhibition after 24 to 48 hrs; assay type: functional
Aspergillus flavus = experiment: Antifungal activity against Aspergillus flavus DSM 1959 assessed as growth inhibition after 24 to 48 hrs; assay type: functional
Procedure, shortened: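 Fungus grown at 30 °C, 160 rpm for 24−48 h, then tested by 1:1 serial dilution in MYC medium (1.0% glucose, 1.0% phytone peptone, 50 mM HEPES, pH 7.0) in 96-well plates. MIC read as the lowest concentration preventing visible growth.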

Aspergillus fumigatus = experiment: Antifungal activity against Aspergillus fumigatus DSM 15966 assessed as growth inhibition after 24 to 48 hrs; assay type: functional
Procedure, shortened: (§1)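 Fungi pre-grown at 30 °C and 160 rpm for 24−48 h. Tested by 1:1 serial dilution in 96-well microtiter plates in MYC medium (1.0% glucose, 1.0% phytone peptone, 50 mM HEPES, pH 7.0). MIC was the lowest concentration preventing visible growth.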

Wickerhamomyces anomalus = experiment: Antifungal activity against Wickerhamomyces anomalus DSM 6766 assessed as growth inhibition after 24 to 48 hrs; assay type: functional
Procedure, shortened: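 Yeast grown at 30 °C, 160 rpm for 24−48 h and adjusted to OD548 0.1, then tested by 1:1 serial dilution in MYC medium (1.0% glucose, 1.0% phytone peptone, 50 mM HEPES, pH 7.0) in 96-well plates. MIC taken as the lowest concentration preventing visible growth.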

Mucor hiemalis = experiment: Antifungal activity against Mucor hiemalis DSM 2656 assessed as growth inhibition after 24 to 48 hrs; assay type: functional; procedure, shortened: as §1
Paenibacillus polymyxa = experiment: Antibacterial activity against Paenibacillus polymyxa DSM 36 assessed as growth inhibition after 24 to 48 hrs; assay type: functional
[4] = Cytotoxicity against human KB3-1 cells after 5 days by MTT assay; assay type: functional; conditions: KB 3-1, 120 h, read-out: LD50 (the source's name)
Procedure, shortened: (§2)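 A549, KB-3-1 and mouse fibroblast L929 cells cultured in DMEM plus 10% FBS at 37 °C, 10% CO2. IC50 determined by MTT assay in 96-well microplates; methanol served as negative control.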

SK-OV-3 = experiment: Cytotoxicity against human SKOV3 cells after 5 days by MTT assay; assay type: functional; conditions: SK-OV-3, 120 h, read-out: LD50 (the source's name)
Procedure, shortened: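 Human ovarian carcinoma SKOV3 cells maintained in McCoy's medium with 10% FBS, 37 °C, 10% CO2. IC50 obtained from MTT assay in 96-well plates, with methanol as negative control.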

A549 = experiment: Cytotoxicity against human A549 cells after 5 days by MTT assay; assay type: functional; conditions: A549, 120 h, read-out: LD50 (the source's name); procedure, shortened: as §2
[5] = Cytotoxicity against HUVEC after 5 days by MTT assay; assay type: cell-based; conditions: human, HUVEC cells
Procedure, shortened: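 Nontransformed HUVEC kept in EBM-2 with 10% FBS at 37 °C under 10% CO2. MTT read-out in 96-well plates gives the IC50, with methanol as negative control.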

L929 = experiment: Cytotoxicity against mouse L929 cells after 5 days by MTT assay; assay type: functional; conditions: L929, 120 h, read-out: LD50 (the source's name); procedure, shortened: as §2

MIC [1]: 2.1 µg/mL
MIC [2]: < 0.52 µg/mL
MIC (Nocardia sp.): < 0.52 µg/mL
MIC [3]: 0.1 µg/mL
MIC (Mycobacterium sp.): 2.1 µg/mL
Structure (SMILES): CN[C@@H]1[C@H](O[C@H]2[C@H](O[C@H]3[C@H](O)[C@@H](O)[C@H](N=C(N)N)[C@@H](O)[C@@H]3N=C(N)N)O[C@@H](C)[C@]2(O)C=O)O[C@@H](CO)[C@H](O)[C@H]1O.CN[C@@H]1[C@H](O[C@H]2[C@H](O[C@H]3[C@H](O)[C@@H](O)[C@H](N=C(N)N)[C@@H](O)[C@@H]3N=C(N)N)O[C@@H](C)[C@]2(O)C=O)O[C@@H](CO)[C@H](O)[C@H]1O.O=S(=O)(O)O.O=S(=O)(O)O.O=S(=O)(O)O [STREPTOMYCIN SULFATE]

Structure (SMILES): C[C@@H]1[C@H](O)[C@@H](C)/C=C/C=C/C=C/C=C/C=C/C=C/C=C/[C@H](O[C@@H]2O[C@H](C)[C@@H](O)[C@H](N)[C@@H]2O)C[C@@H]2O[C@](O)(C[C@@H](O)C[C@@H](O)[C@H](O)CC[C@@H](O)C[C@@H](O)CC(=O)O[C@H]1C)C[C@H](O)[C@H]2C(=O)O [AMPHOTERICIN B]
MIC (Aspergillus flavus): 1 µg/mL (≈ 1.08 µM)
MIC (Aspergillus fumigatus): < 0.52 µg/mL

Structure (SMILES): C[C@@H]1[C@H](O)[C@@H](C)/C=C/C=C/CC/C=C/C=C/C=C/C=C/[C@H](O[C@@H]2O[C@H](C)[C@@H](O)[C@H](N)[C@@H]2O)C[C@@H]2O[C@](O)(C[C@@H](O)[C@H](O)CC[C@@H](O)C[C@@H](O)C[C@@H](O)CC(=O)O[C@H]1C)C[C@H](O)[C@H]2C(=O)O.O
MIC (Wickerhamomyces anomalus; Hansenula anomala): 0.52 µg/mL
MIC (Mucor hiemalis): 2.1 µg/mL

Structure (SMILES): OC[C@H]1O[C@H](Oc2cccc3nc4c(O)cccc4nc23)[C@@H](O)[C@@H]1O
MIC (Paenibacillus polymyxa): inactive
MIC (Wickerhamomyces anomalus): inactive
MIC [1]: inactive
MIC [2]: 66.6 µg/mL (≈ 193 µM)
MIC (Mucor hiemalis): inactive
MIC (Nocardia sp.): inactive
MIC [3]: inactive
MIC (Aspergillus flavus): inactive
MIC (Aspergillus fumigatus): 33.3 µg/mL (≈ 96.7 µM)

Structure (SMILES): Oc1cccc2nc3c(O)cccc3nc12
MIC (Paenibacillus polymyxa): 66.7 µg/mL (≈ 314 µM)
MIC (Wickerhamomyces anomalus; Hansenula anomala): 33.3 µg/mL (≈ 157 µM)
MIC [1]: 66.7 µg/mL (≈ 314 µM)
CC50 [4]: 5.81 µM
CC50 (SK-OV-3): 2.59 µM
MIC [2]: 33.3 µg/mL (≈ 157 µM)
MIC (Mucor hiemalis): 33.3 µg/mL (≈ 157 µM)
MIC (Nocardia sp.): 33.3 µg/mL (≈ 157 µM)
MIC [3]: inactive
MIC (Mycobacterium sp.): 66.7 µg/mL (≈ 314 µM)
MIC (Aspergillus flavus): inactive
MIC (Aspergillus fumigatus): inactive
CC50 (A549): 5.65 µM
IC50 at 120 h [5]: 3.81 µM
CC50 (L929): 11.3 µM

MIC (Paenibacillus polymyxa): 6.7 µg/mL
Structure (SMILES): CN(C)[C@@H]1C(O)=C(C(N)=O)C(=O)[C@@]2(O)C(O)=C3C(=O)c4c(O)cccc4[C@@](C)(O)[C@H]3[C@H](O)[C@@H]12.Cl [OXYTETRACYCLINE HYDROCHLORIDE]

Structure (SMILES): COC1=CC(=O)O[C@H](c2coc(/C(=C/c3ccc(Cl)[nH]3)CO)n2)[C@@H]1C
MIC (Paenibacillus polymyxa): inactive
MIC (Wickerhamomyces anomalus): inactive
MIC [1]: inactive
CC50 [4]: > 27.4 µM
CC50 (SK-OV-3): > 27.4 µM
MIC [2]: inactive
MIC (Mucor hiemalis): 33.3 µg/mL (≈ 91.3 µM)
MIC (Nocardia sp.): inactive
MIC [3]: inactive
MIC (Mycobacterium sp.): inactive
MIC (Aspergillus flavus): inactive
MIC (Aspergillus fumigatus): inactive
CC50 (A549): > 27.1 µM
IC50 at 120 h [5]: > 27.4 µM
CC50 (L929): > 27.4 µM
